Laboratory results: ChEMBL document CHEMBL4414584, “Targeting of Fumarate Hydratase from Mycobacterium tuberculosis Using Allosteric Inhibitors with a Dimeric-Binding Mode” (J Med Chem, 2019)
pIC50: −log10 of the molar value. In brackets after ≈: the same amount, converted by molar mass. Activity calls are given as the source filed them. The rule behind the calls is not given here.

Assays:
[1] = tested on: Mycobacterium tuberculosis; assay: (§1) Inhibition of Mycobacterium tuberculosis fumarate hydratase expressed in Escherichia coli BL21(DE3) at 100 to 1000000 uM using fumaric acid as substrate preincubated for 5 mins followed by substrate addition incubated for 2 mins and measured at 24 secs interval for 10 mins by spectrometric method
Summary of the method: (§2)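 Coupled assay: Mtb fumarase (33.3 nM) with citrate synthase, malate dehydrogenase, acetyl-CoA (267 µM) and NAD+ (200 µM) in 250 mM Tris pH 8.0, 5 mM MgCl2. Ligand in DMSO pre-equilibrated 5 min at 25 °C, then fumaric acid added. A340 read every 24 s over 10 min. Slope corrected by no-substrate control and normalised to uninhibited control.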

[2] = tested on: Mycobacterium tuberculosis; assay: Binding affinity to Mycobacterium tuberculosis fumarate hydratase expressed in Escherichia coli BL21(DE3) assessed as change in melting temperature at 5 mM by Sypro orange dye based differential scanning fluorimetry
[3] = Inhibition of Mycobacterium tuberculosis fumarate hydratase expressed in Escherichia coli BL21(DE3) using fumaric acid as substrate preincubated for 5 mins followed by substrate addition incubated for 2 mins and measured at 24 secs interval for 10 mins by spectrometric method; summary of the method: as §2
[4] = tested on: Mycobacterium tuberculosis; assay: Antimycobacterial activity against Mycobacterium tuberculosis H37Rv assessed as reduction in bacterial growth incubated for 2 weeks in GAST-Fe media by 2-fold serial dilution method; format: functional; settings: for MIC: 336 h
Summary of the method: (§3)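 H37Rv grown in the test medium to OD 0.2–0.4, diluted to OD 0.0002 and added 1:1 to a two-fold serial dilution series of compound. Plates incubated 37 °C for two weeks, then MIC determined.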

[5] = tested on: Mycobacterium tuberculosis; assay: Antimycobacterial activity against Mycobacterium tuberculosis H37Rv assessed as reduction in bacterial growth incubated for 2 week in 7H9/ADC media by 2-fold serial dilution method; format: functional; settings: for MIC: 336 h; summary of the method: as §3
[6] = tested on: Mycobacterium tuberculosis; assay: Antimycobacterial activity against Mycobacterium tuberculosis H37Rv assessed as reduction in bacterial growth incubated for 2 weeks in 7H9/glucose media by 2-fold serial dilution method; format: functional; settings: for MIC: 336 h; summary of the method: as §3
[7] = tested on: Mycobacterium tuberculosis; assay: Antimycobacterial activity against Mycobacterium tuberculosis H37Rv assessed as reduction in bacterial growth incubated for 2 weeks in 7H9/DPPC media by 2-fold serial dilution method; format: functional; settings: for MIC: 336 h; summary of the method: as §3
[8] = tested on: Mycobacterium tuberculosis; assay: as §1, with “50” for “100 to 1000000”, “method relative to control” for “method”; summary of the method: as §2
[9] = Inhibition of N-terminal His6-tagged Mycobacterium tuberculosis fumarate hydratase expressed in Escherichia coli BL21(DE3) using fumaric acid as substrate preincubated for 10 mins followed by substrate addition and measured immediately by fluorescence-based HTS assay
[10] = tested on: Mycobacterium tuberculosis; assay: Antimycobacterial activity against Mycobacterium tuberculosis H37Rv assessed as growth inhibition at 250 uM supplemented with fresh medium containing compound for every 3 days for 7 days relative to control; format: functional
[11] = tested on: Mycobacterium tuberculosis; assay: Binding affinity to Mycobacterium tuberculosis fumarate hydratase expressed in Escherichia coli BL21(DE3) assessed as change in melting temperature at 0.625 mM by Sypro orange dye based differential scanning fluorimetry

Compound	pIC50 [3]	Activity [4]	Activity [5]	Activity [6]	Activity [7]	inhibition [8] [%]	also measured
COc1ccc(S(=O)(=O)N2CCCCCC2)cc1NC(C)=O	–	–	–	–	–	–	inhibition [1]: inactive; ΔTm [2]: -0.6 °C
COc1ccc(S(=O)(=O)N2CCc3ccccc3C2)cc1NC(=O)Cc1n[nH]c(=O)c2ccccc12	5.66	inactive	inactive	inactive	inactive	–	–
COc1ccc2c(c1)CCN(S(=O)(=O)c1ccc(OC)c(NC(=O)Cc3n[nH]c(=O)c4ccccc34)c1)CC2	6.17	inactive	inactive	inactive	inactive	–	–
COc1ccc(S(=O)(=O)N2CCCCCC2)cc1NC(=O)Cc1nnc(O)c2ccccc12	5.70	–	–	–	–	> 90	pIC50 [9]: 5.60; growth inhibition (GI) [10]: 65%; ΔTm [11]: 3.9 °C; MIC [4]: > 100 µM; MIC [5]: > 100 µM; MIC [6]: > 100 µM; MIC [7]: > 100 µM
O=C(Cc1nnc(O)c2ccccc12)Nc1cccc(S(=O)(=O)N2CCCCCC2)c1	–	–	–	–	–	16	–
COc1ccc(C(=O)N2CCCCCC2)cc1NC(=O)Cc1n[nH]c(=O)c2ccccc12	–	–	–	–	–	14	–
COc1ccc(S(=O)(=O)N2CCSCC2)cc1NC(=O)Cc1n[nH]c(=O)c2ccccc12	5.33	inactive	inactive	inactive	inactive	–	–
COc1ccc(S(=O)(=O)N2CCCCCC2)cc1NC(=O)Cc1coc2ccccc12	–	–	–	–	–	< 10	MIC [4]: > 100 µM; MIC [5]: > 100 µM; MIC [6]: 9.4 µM (≈ 4.16 µg/mL); MIC [7]: 6.3 µM (≈ 2.79 µg/mL)
Nc1cccc(S(=O)(=O)N2CCCCCC2)c1	–	–	–	–	–	–	inhibition [1]: inactive; ΔTm [2]: -1.2 °C
COc1ccc(S(=O)(=O)N2CCCCCC2)cc1NC(=O)Cc1ccncc1	–	inactive	inactive	inactive	inactive	< 10	–
COc1ccc(S(=O)(=O)N2CCc3ccccc3CC2)cc1NC(=O)Cc1n[nH]c(=O)c2ccccc12	6.17	inactive	inactive	inactive	inactive	–	–
COc1ccc(S(=O)(=O)NCc2ccccc2)cc1NC(=O)Cc1n[nH]c(=O)c2ccccc12	–	–	–	–	–	53	–
COc1ccc(S(=O)(=O)Nc2ccccc2)cc1NC(=O)Cc1n[nH]c(=O)c2ccccc12	4.77	inactive	inactive	inactive	inactive	–	–
COc1ccc(S(=O)(=O)N2CCCCCC2)cc1N	–	–	–	–	–	–	inhibition [1]: inactive; ΔTm [2]: -0.7 °C
COc1ccc(S(=O)(=O)N2CCCCCC2)cc1NC(=O)Cc1cccc2ccccc12	–	inactive	inactive	inactive	inactive	21	–
COc1ccc(S(=O)(=O)N2CCCCCC2)cc1NC(=O)Cc1ccnc2ccccc12	5.39	inactive	inactive	inactive	inactive	86	–
COc1ccc(S(=O)(=O)N2CC3CC(C2)c2ccccc23)cc1NC(=O)Cc1n[nH]c(=O)c2ccccc12	–	–	–	–	–	44	–
COc1ccc(S(=O)(=O)N2CCCCCC2)cc1NC(=O)CCc1c[nH]c2ccccc12	–	–	–	–	–	12	MIC [4]: > 100 µM; MIC [5]: > 100 µM; MIC [6]: 25 µM (≈ 11.4 µg/mL); MIC [7]: 9.4 µM (≈ 4.28 µg/mL)
Cc1ccc(S(=O)(=O)N2CCCCCC2)cc1NC(=O)Cc1n[nH]c(=O)c2ccccc12	–	–	–	–	–	< 10	–

Compound	pIC50 [3]	Activity [4]	Activity [5]	Activity [6]	Activity [7]	inhibition [8] [%]	also measured
CC(=O)Nc1cccc(S(=O)(=O)N2CCCCCC2)c1	–	–	–	–	–	–	inhibition [1]: inactive; ΔTm [2]: -0.4 °C
CNS(=O)(=O)c1ccc(OC)c(NC(C)=O)c1	–	–	–	–	–	–	inhibition [1]: inactive; ΔTm [2]: -0.4 °C
COc1ccc(S(=O)(=O)N2CCN(C)CC2)cc1NC(=O)Cc1n[nH]c(=O)c2ccccc12	4.42	inactive	inactive	inactive	inactive	–	–
COc1ccc(S(=O)(=O)N2CCCCCC2)cc1	–	–	–	–	–	–	inhibition [1]: inactive; ΔTm [2]: 0.1 °C
Nc1cc(S(=O)(=O)N2CCCCCC2)ccc1O	–	–	–	–	–	–	inhibition [1]: inactive; ΔTm [2]: -1.6 °C
COc1ccc2[nH]cc(CC(=O)Nc3cc(S(=O)(=O)N4CCCCCC4)ccc3OC)c2c1	–	–	–	–	–	38	MIC [4]: > 100 µM; MIC [5]: > 100 µM; MIC [6]: > 100 µM; MIC [7]: 12.5 µM (≈ 5.89 µg/mL)
CCOC(=O)Cc1nnc(O)c2ccccc12	–	–	–	–	–	–	inhibition [1]: inactive; ΔTm [2]: -0.6 °C
COc1ccc(S(=O)(=O)N2CCS(=O)(=O)CC2)cc1NC(=O)Cc1n[nH]c(=O)c2ccccc12	4.89	inactive	inactive	inactive	inactive	–	–
COc1ccc(S(=O)(=O)N2CCCCCC2)cc1NC(=O)Cc1c[nH]c2ccccc12	–	–	–	–	–	27	MIC [4]: > 100 µM; MIC [5]: > 100 µM; MIC [6]: 100 µM (≈ 44.2 µg/mL); MIC [7]: 9.4 µM (≈ 4.15 µg/mL)
COc1ccccc1NC(=O)Cc1n[nH]c(=O)c2ccccc12	–	–	–	–	–	–	inhibition [1]: inactive; ΔTm [2]: -0.4 °C
CNS(=O)(=O)c1ccc(OC)c(NC(=O)Cc2n[nH]c(=O)c3ccccc23)c1	4.24	–	–	–	–	–	–
COc1ccc(S(=O)(=O)N2CCCCCC2)cc1NC(=O)Cc1noc2ccccc12	–	–	–	–	–	< 10	–
COc1ccc(S(=O)(=O)N2CCOCC2)cc1NC(=O)Cc1n[nH]c(=O)c2ccccc12	4.92	inactive	inactive	inactive	inactive	–	–
COc1ccc(S(=O)(=O)N2CCCCCC2)cc1NC(=O)Cn1cnc2ccccc21	–	–	–	–	–	< 10	–
COc1ccc(S(=O)(=O)N2CCCCC2)cc1NC(=O)Cc1n[nH]c(=O)c2ccccc12	5.36	inactive	inactive	inactive	inactive	–	–
COc1ccc(S(=O)(=O)N2CCc3cc(OC)c(OC)cc3C2)cc1NC(=O)Cc1n[nH]c(=O)c2ccccc12	5.47	inactive	inactive	inactive	inactive	–	–
COc1ccc(S(=O)(=O)N2CCCCCCC2)cc1NC(=O)Cc1n[nH]c(=O)c2ccccc12	5.40	–	–	–	–	–	MIC [4]: > 100 µM; MIC [5]: > 100 µM; MIC [6]: 25 µM (≈ 12.1 µg/mL); MIC [7]: 19 µM (≈ 9.21 µg/mL)
O=C(O)Cc1nnc(O)c2ccccc12	–	–	–	–	–	–	inhibition [1]: inactive; ΔTm [2]: -0.4 °C
